The source made the active and inactive calls. No cut-off for these calls is given here.
Assays:
[1] = system: Mus musculus; experiment: Percent inhibition against tetrabenazine induced ptosis in mice administered subcutaneously at 50 mg/kg; type: functional; conditions: sc, route subcutaneous
Procedure, shortened: (§1)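 Male DS mice, 20-27 g, groups of five. Compound given po or sc in saline or gum arabic at 0.1 mL/10 g. Tetrabenazine 50 mg/kg sc given 1, 4 or 24 h later. Ptosis scored 1-4 at 1 h after TBZ, with ridit transformation. Dose for 50% prevention by regression.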

[2] = system: Mus musculus; experiment: Effective dose against pentylenetetrazole intoxicity in mice administered orally; type: functional; conditions: Mus musculus, po; read-out: ED50
[3] = target: GABA-A receptor; anion channel (Rattus norvegicus) (UniProt O09028+P15431+P18506+P18508+P19969+P20236+P23574+P23576+P28471+P28473+P30191+P62813+P63079+P63138+Q91ZM7+Q9ES14); experiment: Binding constant was determined by displacing potential to [3H]-diazepam binding in cerebral cortex homogenates of rat; type: tissue-based
Procedure, shortened: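 Wistar rat cerebral cortex homogenate incubated with compound and 2 nM [3H]diazepam at 0 °C for 60 min. Bound label trapped on glass filters and counted by scintillation. Ki = IC50/(1 + L/Kd).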

[4] = species: Rattus norvegicus; experiment: Inhibitory activity against uptake of [3H]norepinephrine into rat brain synaptosomes.; type: functional
Procedure, shortened: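 P2 synaptosomes from male Wistar rat cerebral cortex incubated with [3H]norepinephrine at 37 °C for 20 min, with compound at 5-6 concentrations. Stopped by Krebs-Henseleit dilution and glass-fibre filtration, then scintillation counting. IC50 taken as the concentration giving 50% uptake inhibition.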

[5] = system: Mus musculus; experiment: Effective dose against tetrabenazine induced ptosis in mice administered orally; type: functional; procedure, shortened: as §1
[6] = system: Mus musculus; experiment: Effective dose against tetrabenazine induced ptosis in mice administered subcutaneously; type: functional; conditions: sc; procedure, shortened: as §1
[7] = system: Mus musculus; experiment: Effective dose against pentylenetetrazole intoxicity in mice administered orally; NE = not effective at dose 50 mg/kg; type: functional, organism-based; set-up: dose 50 mg/kg
[8] = system: Mus musculus; experiment: Effective dose against pentylenetetrazole intoxicity in mice administered subcutaneously; NE = not effective at dose 10 mg/kg; type: functional, organism-based; set-up: dose 10 mg/kg
[9] = system: Mus musculus; experiment: Effective dose against pentylenetetrazole intoxicity in mice administered through subcutaneous route; NE = no effect at 10 mg/kg; type: functional, organism-based; set-up: dose 10 mg/kg
[10] = system: Rattus norvegicus; experiment: Percent inhibition was evaluated by their anticonflict effect in rats when administered through oral route at 32 mg/kg; type: functional
Procedure, shortened: (§2)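 Wistar rats in groups of 5-8, Geller-Seifter conflict procedure. Rats trained to lever-press for food on a variable-interval 60-s schedule. Oral dosing. A dose counted positive when shocks exceeded 12 or shock ratio exceeded 4 over four consecutive tone periods. ED50 with 95% limits by probit.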

[11] = system: Mus musculus; experiment: Percent inhibition against pentylenetetrazole intoxicity in mice administered orally at 50 mg/kg; type: functional; conditions: route oral
[12] = system: Mus musculus; experiment: Percent inhibition against tetrabenazine induced ptosis in mice administered orally at 50 mg/kg; type: functional; conditions: route oral; procedure, shortened: as §1
[13] = system: Mus musculus; experiment: Effective dose against pentylenetetrazole intoxicity in mice administered subcutaneously; NE= no effect at 100 mg/kg; type: functional, organism-based; set-up: dose 100 mg/kg
[14] = system: Mus musculus; experiment: Effective dose against pentylenetetrazole intoxicity in mice administered orally; NE= no effect at 50 mg/kg; type: functional, organism-based; set-up: dose 50 mg/kg
[15] = system: Mus musculus; experiment: Effective dose against pentylenetetrazole intoxicity in mice administered through subcutaneous route;NE = no effect at 10 mg/kg; type: functional, organism-based; set-up: dose 10 mg/kg
[16] = system: Mus musculus; experiment: Effective dose against pentylenetetrazole intoxicity in mice administered through subcutaneous route; type: functional; conditions: sc
[17] = system: Rattus norvegicus; experiment: Effective dose was evaluated by their anticonflict effect in rats when administered through oral route; type: functional; procedure, shortened: as §2
[18] = system: Mus musculus; experiment: Percent inhibition against tetrabenazine induced ptosis in mice administered orally at 100 mg/kg; type: functional; conditions: route oral; procedure, shortened: as §1
[19] = system: Mus musculus; experiment: Percent Inhibition against pentylenetetrazole intoxicity in mice administered orally at 50 mg/kg; type: functional; conditions: route oral
[20] = system: Mus musculus; experiment: Effective dose against pentylenetetrazole intoxicity in mice administered through subcutaneous route;NE= no effect at 10 mg/kg; type: functional, organism-based; set-up: dose 10 mg/kg
[21] = system: Mus musculus; experiment: Effective dose against pentylenetetrazole intoxicity in mice administered orally; NE = no effect at dose 50 mg/kg; type: functional, organism-based; set-up: dose 50 mg/kg
[22] = Acute toxicity was measured in mice after peroral administration (1293-1506); type: organism-based; conditions: mouse, in vivo, po
Procedure, shortened: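 Male DS mice, 20-26 g, given compound orally; mortality checked the day after treatment in groups of 10. LD50 by probit method, or by up-and-down method of Brownlee et al. (n = 5) where estimated.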

[23] = Mus musculus, po, read-out: ED50

Compound `CCOC(=O)N1CCC(N2C(=O)CN=C(c3ccccc3Cl)c3cc(Cl)ccc32)CC1` has an inhibition in vivo at 50 mg/kg [1] of 16%, an ED50 [2] of 1.95 mg/kg and a K2 [3] of 0.02 µM.

In the case of `O=C1CN=C(c2ccccc2Cl)c2cc(Cl)ccc2N1C1CCNCC1`, the IC50 [4] is reported as 562 nM, the ED50 [5, 23] is reported as 9.59 mg/kg and the ED50 [6] is reported as 9.94 mg/kg. For the same compound, the ED50 [2] was 12.9 mg/kg and the K2 [3] was 0.017 µM.

For `CN1CCC(N2C(=O)CN=C(c3ccccc3)c3ccccc32)CC1`, the ED50 [5, 23] was 0.38 mg/kg, the ED50 [7] was “inactive” and the ED50 [8] was “inactive”. It also gave an ED50 [6] of 0.26 mg/kg.

For `CN1CCC(N2C(=O)CN=C(c3ccccc3F)c3cccc(Cl)c32)CC1`, the ED50 [6] was 2.66 mg/kg, the ED50 [9] was “inactive” and the K2 [3] was 4.7 µM.

`CN1CCC(N2C(=O)CN=C(c3ccccc3F)c3cc(Cl)ccc32)C1` (stereo not given) showed an ED50 [5, 23] of 3.69 mg/kg, an ED50 [2] of 1.1 mg/kg and a K2 [3] of 0.2 µM.

In the case of `O=C1CN=C(c2ccccc2)c2cc(F)ccc2N1C1CCNCC1`, the IC50 [4] is reported as 59 nM, the ED50 [5, 23] is reported as 0.39 mg/kg and the K2 [3] is reported as 2 µM. It also gave an inhibition in vivo at 32 mg/kg [10] of 60% and an inhibition in vivo at 50 mg/kg [11] of 12.5%.

Compound `O=C1CN=C(c2ccccc2Cl)c2cc(Cl)ccc2N1C1CCNC1` (stereo not given) has an inhibition in vivo at 50 mg/kg [12] of 34%, an ED50 [6] of 12.6 mg/kg and an ED50 [2] of 9.63 mg/kg. For the same compound, the K2 [3] was 0.027 µM.

In the case of `O=C1CN=C(c2ccccc2)c2cc(Br)ccc2N1C1CCNCC1`, the IC50 [4] is reported as 402 nM, the ED50 [5, 23] is reported as 0.76 mg/kg and the ED50 [2] is reported as 38.8 mg/kg. For the same compound, the K2 [3] was 0.57 µM.

With `CN1CCC(N2C(=O)CN=C(c3ccccc3F)c3ccc(Cl)cc32)CC1` the inhibition in vivo at 50 mg/kg [1] was 34%, the ED50 [13] was “inactive” and the K2 [3] was 0.69 µM. The ED50 [14] was “inactive”.

With `COc1ccc2c(c1)C(c1ccccc1F)=NCC(=O)N2C1CCN(C)CC1` the ED50 [6] was 1.24 mg/kg, the ED50 [9] was “inactive” and the K2 [3] was 1.26 µM.

In the case of `CN1CCC(N2C(=O)CN=C(c3cccc(Cl)c3)c3cc(Cl)ccc32)CC1`, the ED50 [15] is reported as “inactive”, the ED50 [6] is reported as 19.3 mg/kg and the K2 [3] is reported as 23 µM.

For `CN1CCC(N2C(=O)CN=C(c3ccc(F)cc3)c3ccccc32)CC1`, the inhibition in vivo at 50 mg/kg [1] was 53%, the ED50 [9] was “inactive” and the K2 [3] was 68 µM.

`CN1CCC(N2C(=O)CN=C(c3ccccc3F)c3cc(Br)ccc32)CC1` gave an ED50 [16] of 0.79 mg/kg, an ED50 [5, 23] of 3.85 mg/kg and an ED50 [17] of 1.23 mg/kg. It also gave an ED50 [6] of 2.45 mg/kg, an ED50 [2] of 1.61 mg/kg and a K2 [3] of 0.049 µM.

`CN1CCC(N2C(=O)CN=C(c3ccccc3F)c3cc(F)ccc32)CC1` gave an IC50 [4] of 53700 nM, an ED50 [16] of 26.9 mg/kg and an ED50 [5, 23] of 1.62 mg/kg. For the same compound, the ED50 [17] was 11.4 mg/kg and the ED50 [6] was 0.27 mg/kg.

Compound `CN1CCC(N2C(=O)CN=C(c3ccccc3Cl)c3cc(Cl)ccc32)C1` (stereo not given) has an inhibition in vivo at 100 mg/kg [18] of 61%, an ED50 [2] of 5.78 mg/kg and a K2 [3] of 0.05 µM.

`CN1CCC(N2C(=O)CN=C(c3ccccc3F)c3ccccc32)CC1` showed an inhibition in vivo at 50 mg/kg [19] of 37.5%, an ED50 [6] of 0.21 mg/kg and a K2 [3] of 0.2 µM.

With `O=C1CN=C(c2ccccc2Cl)c2cc(Cl)ccc2N1C1CCCNC1` (stereo not given) the inhibition in vivo at 50 mg/kg [12] was 57%, the ED50 [2] was 16.2 mg/kg and the K2 [3] was 0.013 µM.

With `O=C1CN=C(c2ccccc2F)c2cc(Cl)ccc2N1C1CCN(Cc2ccccc2)C1` (stereo not given) the inhibition in vivo at 50 mg/kg [12] was 58%, the ED50 [2] was 1.52 mg/kg and the K2 [3] was 0.27 µM.

For `CN1CCC(N2C(=O)CN=C(c3ccccc3F)c3cc(N(C)C)ccc32)CC1`, the ED50 [6] was 0.7 mg/kg, the K2 [3] was 8.3 µM and the ED50 [20] was “inactive”.

In the case of `O=C1CN=C(c2ccccc2)c2cc(Cl)ccc2N1C1CCNCC1`, the ED50 [21] is reported as “inactive”, the IC50 [4] is reported as 172 nM and the ED50 [5] is reported as 0.48 mg/kg. It also gave an ED50 [5, 23] of 0.48 mg/kg, an ED50 [17] of 11.8 mg/kg and an LD50 [22] of 1390 mg/kg. For the same compound, the ED50 [6] was 0.172 mg/kg, the ED50 [2] was 36.5 mg/kg and the ED50 [9] was “inactive”. It also gave a K2 [3] of 0.35 µM.

From ChEMBL document CHEMBL1123005, “1-Azacycloalkyl-1,4-benzodiazepin-2-ones with antianxiety-antidepressant actions” (J Med Chem, 1985)
